These results are taken from ChEMBL document CHEMBL4385624, “l-Type amino acid transporter 1 activity of 1,2,3-triazolyl analogs of l-histidine and l-tryptophan” (Bioorg Med Chem Lett, 2019).

What all share (type): cell-based
Assay [1] deals with T1, Large neutral amino acids transporter small subunit 1 (Homo sapiens, UniProt Q01650). Briefly: Trans-stimulation of human LAT1 expressed in TREx HEK293 cells assessed as induction of [3H]-gabapentin efflux at 200 uM after 3 mins by scintillation counting analysis relative to L-phenylalanine. Put shortly:
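[³H]-gabapentin-preloaded HEK-hLAT1 cells (inducible) were treated with compound at 200 μM. Efflux rate was taken at 3 min and expressed as % of the rate induced by L-phenylalanine, averaged over seven experiments. At least triplicate, 24-well poly-D plates.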

The target in assay [2] is T1, Large neutral amino acids transporter small subunit 1. Briefly: Cis-inhibition of human LAT1 expressed in TREx HEK293 cells assessed as inhibition of [3H]-gabapentin uptake preincubated for 3 mins at 37 degC followed by washing with choline buffer and measured after 3 hrs by scintillation counting analysis. A digest of the protocol:
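Inducible hLAT1 HEK cells in 24-well poly-D plates, pH 7.4. Cells were exposed to [³H]-gabapentin (6 nM) plus test compound at 0.1–500 μM. […] Run at least in triplicate.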

Assay [3] has the same target. Kind of assay: Cis-inhibition of human LAT1 expressed in TREx HEK293 cells at 200 uM assessed as inhibition of [3H]-gabapentin uptake preincubated for 3 mins at 37 degC followed by washing with choline buffer and measured after 3 hrs by scintillation counting analysis relative to BCH.
The target is the same in assay [4]. Briefly: Trans-stimulation of human LAT1 expressed in TREx HEK293 cells assessed as induction of [3H]-gabapentin efflux at 200 uM after 3 mins by scintillation counting analysis. Put shortly:
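HEK cells with inducible hLAT1 were preloaded with [³H]-gabapentin, then exposed to test compound at 200 μM. Efflux rate (fmol/min) was calculated 3 min after compound addition. Data from at least triplicate wells in 24-well poly-D plates.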

T1 sequence (Q01650 whole entry): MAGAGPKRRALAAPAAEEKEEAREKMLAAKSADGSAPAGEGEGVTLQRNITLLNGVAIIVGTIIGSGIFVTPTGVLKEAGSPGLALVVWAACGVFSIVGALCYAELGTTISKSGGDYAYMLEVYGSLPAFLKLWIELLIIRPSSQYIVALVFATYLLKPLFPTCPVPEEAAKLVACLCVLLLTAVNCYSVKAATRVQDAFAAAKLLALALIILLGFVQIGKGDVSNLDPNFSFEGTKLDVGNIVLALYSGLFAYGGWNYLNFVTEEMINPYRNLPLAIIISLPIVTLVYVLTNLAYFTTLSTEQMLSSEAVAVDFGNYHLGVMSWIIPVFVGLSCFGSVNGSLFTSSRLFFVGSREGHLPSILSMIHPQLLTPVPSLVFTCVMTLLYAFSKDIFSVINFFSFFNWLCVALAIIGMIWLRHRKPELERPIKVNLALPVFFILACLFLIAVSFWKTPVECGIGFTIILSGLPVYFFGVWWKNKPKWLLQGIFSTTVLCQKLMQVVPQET

For orientation: IC50 means the point on the concentration scale where inhibition reaches its midpoint. The term inhibition denotes the relative decrease from the control value, in per cent. As to `N[C@@H](Cn1cc(CO)nn1)C(=O)O`, the Activity in assay [1] was 57%. For the same compound, the IC50 in assay [2] is > 1000 µM. The inhibition in assay [3] turned out to be 14%.
The matching figures for `N[C@@H](Cn1nnc2ccccc21)C(=O)O`: 100%, 340 µM and 59%.
As to `N[C@@H](Cc1c[nH]cn1)C(=O)O` [HISTIDINE], the IC50 in assay [2] is 110 µM.
Consider `N[C@@H](Cc1ccccc1)C(=O)O`, for which the Activity in assay [4] came out at 2.7 fmol/min.
As for `N[C@@H](Cn1ccnn1)C(=O)O`, the Activity in assay [1] worked out at 82%. Besides, the IC50 in assay [2] stood at 160 µM. Further, in assay [3], the inhibition came out at 58%.
For `N[C@@H](Cn1cc(-c2ccccc2)nn1)C(=O)O` the same measures were 37%, > 1000 µM and 13%.
In the case of `N[C@@H](Cn1cc(Cc2ccccc2)nn1)C(=O)O`, the Activity in assay [1] is 49%. In addition, the inhibition in assay [3] was -6%.
On to `N[C@@H](Cc1cn(Cc2ccccc2)nn1)C(=O)O`, for which the Activity in assay [1] stood at 43%.
For `Cc1cn(C[C@H](N)C(=O)O)nn1`, the Activity in assay [1] turned out to be 70%. Further, in assay [2], the IC50 amounted to 440 µM. Also, in assay [3], the inhibition worked out at 38%.
For `Cn1cc(C[C@H](N)C(=O)O)nn1` the same measures were 63%, > 1000 µM and 20%.
